Source: ChEMBL document CHEMBL3745653, “Honokiol for the Treatment of Neonatal Pain and Prevention of Consequent Neurobehavioral Disorders” (J Nat Prod, 2015)
Activity calls are given as the source filed them.

Key:
[1] = test system: Rattus norvegicus; test: Antinociceptive activity in Wistar rat pups assessed as paw-lifting at 10 mg/kg, ip administered 1 hr on postnatal day 7 prior to formalin challenge measured for 60 secs at 5 mins interval for 60 mins; assay type: functional, organism-based
In short: (§1)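 Honokiol in corn oil (vehicle alone as control) given ip 1 h before intraplantar sc injection of 5% formalin (10 μL) or saline into the left forepaw. Recuperation behaviours (paw licking, lifting, flinching, rolling) scored for 60 s at 5 min intervals over 60 min. Phase I at 5 min, phase II tonic period 5−60 min. Blinded observers, n = 8 per group, mean ± SEM.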

[2] = test system: Rattus norvegicus; test: Antinociceptive activity in Wistar rat pups assessed as flinching at 10 mg/kg, ip administered 1 hr on postnatal day 7 prior to formalin challenge measured for 60 secs at 5 mins interval for 60 mins; assay type: functional, organism-based; in short: as §1
[3] = test system: Rattus norvegicus; test: Antinociceptive activity in Wistar rat pups assessed as rolling at 10 mg/kg, ip administered 1 hr on postnatal day 7 prior to formalin challenge measured for 60 secs at 5 mins interval for 60 mins; assay type: functional, organism-based; in short: as §1
[4] = test system: Rattus norvegicus; test: Antinociceptive activity in formalin-induced Wistar rat pups pain model assessed as decrease in recuperation time at 10 mg/kg, ip administered 1 hr on postnatal day 7 prior to formalin challenge; assay type: functional; in short: as §1
[5] = test system: Rattus norvegicus; test: Antinociceptive activity in formalin-induced Wistar rat pups pain model assessed as decrease in thermal hyperalgesia at 10 mg/kg, ip administered daily from postnatal day 4 to day 6 prior to formalin challenge followed by further compound administration every other day until postnatal day 17 to day 21 by hot plate test; assay type: functional, organism-based
In short: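 Chronic severe pain model: 5% formalin (10 μL sc) or saline injected into each paw in sequence at 1 h intervals, daily P4−P6. Honokiol or corn oil ip before insult each day, then every other day until P21. Latency to jump on a 55 ± 2 °C hot plate, cutoff 30 s. Three readings at least 15 min apart averaged per animal. Blinded, mean ± SEM.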

[6] = test system: Rattus norvegicus; test: Antinociceptive activity in formalin-induced Wistar rat pups pain model assessed as improved exploratory behavior at 10 mg/kg, ip administered 1 hr on postnatal day 7 prior to formalin challenge measured on postnatal day 21 by defensive withdrawal test; assay type: functional, organism-based
In short: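 Defensive withdrawal at P21, during the dark cycle, after the neonatal formalin or saline insult with ip honokiol or corn oil. Habituation to the 50 × 50 × 50 cm open field for 10 min without the chamber. Animals then started in a dark chamber along the wall. Latency measured until all four paws were outside the chamber. Blinded, mean ± SEM.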

[7] = test system: Rattus norvegicus; test: Toxicity in formalin-induced Wistar rat pups pain model assessed as change in exploratory behavior by measuring distance travelled at 10 mg/kg, ip administered 1 hr […] prior to formalin challenge measured for 5 mins on postnatal day 21 by open field test; assay type: organism-based; settings: in vivo
In short: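 Open-field test at P21 during the dark cycle, 1 h after ip honokiol or corn oil. Rats explored a 50 × 50 × 50 cm box for 5 min under video tracking, and total distance travelled was calculated. n = 3 or 4 per group.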

[8] = test system: Rattus norvegicus; test: Antinociceptive activity in formalin-induced Wistar rat pups pain model assessed as downregulation of c-Fos expression in hippocampus at 10 mg/kg, ip administered on postnatal day 7 measured after 3 days post formalin challenge by immunohistochemical staining assay relative to control; assay type: functional, organism-based
In short: (§2)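 c-Fos immunohistochemistry on brain sections from P7 rats after the 3-day formalin or control protocol. Sections fixed in formalin, treated with 0.3% H2O2, blocked in 1% fish gel, then anti-c-Fos 1:500 for 24 h and biotinylated IgG. Six 20 μm sections ≥90 μm apart per animal, each with six random 20× fields counted. n = 6−8 per group.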

[9] = test system: Rattus norvegicus; test: Antinociceptive activity in formalin-induced Wistar rat pups pain model assessed as downregulation of c-Fos expression in thalamus at 10 mg/kg, ip administered on postnatal day 7 measured after 3 days post formalin challenge by immunohistochemical staining assay relative to control; assay type: functional, organism-based; in short: as §2
[10] = test system: Rattus norvegicus; test: Antinociceptive activity in formalin-induced Wistar rat pups pain model assessed as upregulation of substance P receptor expression in alveus at 10 mg/kg, ip administered 1 hr on postnatal day 7 prior to formalin challenge measured on postnatal day 21 by immunohistochemical staining assay relative to control; assay type: functional, organism-based
In short: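 Substance P receptor immunostaining at P21, 14 days after the 3-day formalin or saline protocol with ip honokiol or corn oil. Sections fixed in formalin then cold methanol, 0.2% Triton under 3 min, 1% fish gel block 1 h, primary antibody 24 h, then secondary. Positive cells counted in the hippocampal alveus, mean ± SEM.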

[11] = test system: Rattus norvegicus; test: Antinociceptive activity in Wistar rat pups assessed as paw-licking at 10 mg/kg, ip administered 1 hr on postnatal day 7 prior to formalin challenge measured for 60 secs at 5 mins interval for 60 mins; assay type: functional, organism-based; in short: as §1
[12] = test system: Rattus norvegicus; test: Antinociceptive activity in formalin-induced Wistar rat pups pain model assessed as increased in discrimination ratio at 10 mg/kg, ip administered 1 hr on postnatal day 7 prior to formalin challenge measured on postnatal day 21 by novel object recognition test

With C=CCc1ccc(O)c(-c2ccc(O)c(CC=C)c2)c1 [HONOKIOL] the Activity [1] was “Active”, the Activity [2] was “Active” and the Activity [3] was “Active”. The Time [4] was 30 min, the Activity [5] was “Active” and the Activity [6] was “Active”. For the same compound, the Activity [7] was 4000 mm, the Activity [8] was “Active” and the Activity [9] was “Active”. For the same compound, the Activity [10] was “Active”, the Activity [11] was “Active” and the Activity [12] was “Active”.
